Measured values reported in ChEMBL document CHEMBL3108731, “A development of chimeric VEGFR2 TK inhibitor based on two ligand conformers from PDB: 1Y6A complex--medicinal chemistry consequences of a TKs analysis” (Eur J Med Chem, 2014).
The source made the active and inactive calls. The rule behind the calls is not given here.

Assays:
[1] = target: Vascular endothelial growth factor receptor 2 (Homo sapiens, UniProt P35968); assay: Inhibition of GST-tagged recombinant human VEGFR2 expressed in Sf9 cells by radiometric assay; type: cell-based
Danio rerio [2] = species on record: Danio rerio; assay: Antiangiogenic activity in zebrafish embryo at 5 uM up to 24 hrs by GFP assay; type: functional
Method in brief: (§1)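 Embryos of transgenic Zebrafish line TG(fli1:EGFP)y1 were used; a fli-1 promoter drives GFP expression in the endothelium. Embryos were incubated with different compound concentrations, and angiogenesis was assessed by live fluorescence imaging. Data are the percentage of treated embryos showing inhibited angiogenesis.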

Danio rerio [3] = species on record: Danio rerio; assay: Antiangiogenic activity in zebrafish embryo at 20 uM up to 24 hrs by GFP assay; type: functional; method in brief: as §1
Danio rerio [4] = species on record: Danio rerio; assay: Toxicity in zebrafish embryo up to 24 hrs by GFP assay; type: organism-based; conditions: in vivo
Danio rerio [5] = species on record: Danio rerio; assay: Antiangiogenic activity in zebrafish embryo at 10 uM up to 24 hrs by GFP assay; type: functional; method in brief: as §1
Danio rerio [6] = species on record: Danio rerio; assay: Antiangiogenic activity in zebrafish embryo up to 24 hrs by GFP assay; type: functional, organism-based; method in brief: as §1
Danio rerio [7] = species on record: Danio rerio; assay: Antiangiogenic activity in zebrafish embryo assessed as inhibition of intersegmental blood vessel growth at 10 uM up to 24 hrs by GFP assay; type: functional, organism-based; method in brief: as §1
BAEC [8] = assay: Antiangiogenic activity in BAEC assessed as inhibition of capillary tube formation after 7 hrs by matrigel assay; type: functional; conditions: Bos taurus
Method in brief: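 BAE cells (5×10^4 per well) in DMEM were seeded on Matrigel (about 10.5 mg/mL) that had polymerized at 37 °C for at least 30 min. Cells were given compound at several amounts and kept at 37 °C, 5% CO2 for 7 h. Cord/tube formation was viewed at 200×. Each concentration was run in duplicate and scored by two independent observers.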

BAEC [9] = assay: Antiangiogenic activity in BAEC assessed as inhibition of cell migration to extracellular matrix at 1 uM after 7 hrs by wound-healing assay; type: functional; conditions: Bos taurus
Method in brief: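 Confluent BAEC monolayers were wounded with a pipette tip to give one 1 mm-wide acellular lane. After washing, cells received complete medium without or with compound. The same fields were photographed at 0 and 7 h. Regrowth into the cell-free area was expressed as % recovered area, mean ± SD, n = 3.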

U2OS = assay: Antiproliferative activity against human U2OS cells after 3 days by MTT assay; type: functional, cell-based; conditions: 72 h
Method in brief: (§2)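 MTT dye-reduction assay: 3×10^3 BAE or 2×10^3 tumour cells in their own growth media were given serial dilutions of compound for 3 days at 37 °C, 5% CO2. MTT (5 mg/ml stock in PBS) was added for 4 h, and formazan was dissolved in 0.04 N HCl/2-propanol and read at 550 nm. IC50 is the concentration giving 50% survival; values are mean ± S.D. of at least three experiments in triplicate.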

BAEC [10] = assay: Induction of apoptosis in BAEC assessed as chromatin condensation at 0.5 to 1 uM after 14 hrs by Hoechst staining; type: functional; conditions: Bos taurus
Method in brief: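 Subconfluent BAE cells on chamber slides were treated for 14 h with the indicated concentrations in complete medium. Cells were then PBS-washed, formalin-fixed and stained with Hoechst for 2 min. Nuclear morphology (chromatin condensation) was examined by fluorescence microscopy.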

HL-60 = assay: Antiproliferative activity against human HL60 cells after 3 days by MTT assay; type: functional, cell-based; conditions: HL-60, 72 h; method in brief: as §2
[11] = Antiproliferative activity against human HT1080 cells after 3 days by MTT assay; type: functional, cell-based; conditions: HT-1080, 72 h; method in brief: as §2
HT-29 = assay: Antiproliferative activity against human HT-29 cells after 3 days by MTT assay; type: functional, cell-based; conditions: HT-29, 72 h; method in brief: as §2
MDA-MB-231 = assay: Antiproliferative activity against human MDA-MB-231 cells after 3 days by MTT assay; type: functional, cell-based; conditions: MDA-MB-231, 72 h; method in brief: as §2
[12] = Antiproliferative activity against BAEC after 3 days by MTT assay; type: functional; conditions: Bos taurus, 72 h; method in brief: as §2

Vascular endothelial growth factor receptor 2, sequence (P35968 whole entry): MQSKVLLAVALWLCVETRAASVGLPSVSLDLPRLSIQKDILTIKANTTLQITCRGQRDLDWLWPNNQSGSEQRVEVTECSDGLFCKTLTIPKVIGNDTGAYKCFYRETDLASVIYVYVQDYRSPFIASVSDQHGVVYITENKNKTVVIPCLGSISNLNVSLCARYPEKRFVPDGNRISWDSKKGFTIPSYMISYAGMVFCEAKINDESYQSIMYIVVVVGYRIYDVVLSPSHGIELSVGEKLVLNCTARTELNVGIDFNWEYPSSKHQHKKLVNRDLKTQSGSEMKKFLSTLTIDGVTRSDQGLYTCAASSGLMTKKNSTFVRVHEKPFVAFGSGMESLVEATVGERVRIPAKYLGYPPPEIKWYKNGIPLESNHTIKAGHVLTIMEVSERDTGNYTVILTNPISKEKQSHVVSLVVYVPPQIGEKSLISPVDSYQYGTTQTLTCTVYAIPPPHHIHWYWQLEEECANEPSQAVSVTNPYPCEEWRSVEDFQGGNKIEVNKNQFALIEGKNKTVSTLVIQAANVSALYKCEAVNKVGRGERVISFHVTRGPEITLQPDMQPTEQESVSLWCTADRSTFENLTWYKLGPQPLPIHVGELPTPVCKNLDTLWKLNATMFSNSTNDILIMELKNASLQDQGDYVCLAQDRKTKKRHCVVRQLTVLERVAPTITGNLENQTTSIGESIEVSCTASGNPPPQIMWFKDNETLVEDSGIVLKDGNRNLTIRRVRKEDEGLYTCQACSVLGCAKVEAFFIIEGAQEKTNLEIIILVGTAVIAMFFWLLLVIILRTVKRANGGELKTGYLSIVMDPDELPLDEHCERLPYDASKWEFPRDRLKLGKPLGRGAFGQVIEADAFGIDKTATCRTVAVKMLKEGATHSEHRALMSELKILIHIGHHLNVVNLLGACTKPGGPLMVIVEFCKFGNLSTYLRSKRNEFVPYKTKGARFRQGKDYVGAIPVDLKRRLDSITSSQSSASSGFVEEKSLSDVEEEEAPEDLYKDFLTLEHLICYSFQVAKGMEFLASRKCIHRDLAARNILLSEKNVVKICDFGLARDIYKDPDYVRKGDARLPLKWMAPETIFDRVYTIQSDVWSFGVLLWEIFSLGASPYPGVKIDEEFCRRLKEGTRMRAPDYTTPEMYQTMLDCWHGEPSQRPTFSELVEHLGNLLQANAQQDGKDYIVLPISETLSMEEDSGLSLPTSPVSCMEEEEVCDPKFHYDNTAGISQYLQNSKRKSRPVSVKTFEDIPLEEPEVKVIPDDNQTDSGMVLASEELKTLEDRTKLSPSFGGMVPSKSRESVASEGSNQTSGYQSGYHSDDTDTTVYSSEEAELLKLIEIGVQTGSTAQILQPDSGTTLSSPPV

SMILES: CCS(=O)(=O)c1ccc(OC)c(Nc2ncc(-c3cc(-c4cccnc4)cc(-c4cccnc4)c3)o2)c1
- IC50 [1]: 170 nM

SMILES: CCS(=O)(=O)c1ccc(OC)c(Nc2ncc(-c3cc(Br)cc(-c4ccccn4)c3)o2)c1
- IC50 [1]: 202 nM

SMILES: CCS(=O)(=O)c1ccc(OC)c(Nc2ncc(-c3cc(-c4cccnc4)cc(-c4ccccn4)c3)o2)c1
- IC50 [1]: 51.2 nM

SMILES: CCS(=O)(=O)c1ccc(OC)c(Nc2ncc(-c3cc(-c4ccccn4)cc(-c4ccccn4)c3)o2)c1
- inhibition (INH) (Danio rerio [2]): 7%
- inhibition (INH) (Danio rerio [3]): 87%
- Activity (Danio rerio [4]): Non-toxic
- inhibition (INH) (Danio rerio [5]): 53%
- inhibition (Danio rerio [6]): Dose-dependent effect
- inhibition (Danio rerio [7]): Active
- inhibition (BAEC [8]): Dose-dependent effect
- inhibition (BAEC [9]): Active
- IC50 (U2OS): 2030 nM
- Activity (BAEC [10]): Active
- IC50 (HL-60): 17800 nM
- IC50 [11]: 2430 nM
- IC50 (HT-29): 15200 nM
- IC50 (MDA-MB-231): 3990 nM
- IC50 [12]: 370 nM
- IC50 [1]: 15.1 nM
